V1aR counter: activates human V1a receptor in oxytocin agonist counter-screen. P37288. CHO-V1R cells, Fluo-8 calcium fluorescence, agonist mode; 0% DMSO, 100% 3 nM vasopressin. activation, % at 3 µM. hit rate 0.25% among 320,000. AID 2797;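 active means activation above the mean activation of all tested compounds plus 3 SD, per screening run, cut at about 20% in these data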;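 further: signal is peak over basal fluorescence ratio across a 100 second FLIPR read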
Target sequence (P37288 whole entry, looked up): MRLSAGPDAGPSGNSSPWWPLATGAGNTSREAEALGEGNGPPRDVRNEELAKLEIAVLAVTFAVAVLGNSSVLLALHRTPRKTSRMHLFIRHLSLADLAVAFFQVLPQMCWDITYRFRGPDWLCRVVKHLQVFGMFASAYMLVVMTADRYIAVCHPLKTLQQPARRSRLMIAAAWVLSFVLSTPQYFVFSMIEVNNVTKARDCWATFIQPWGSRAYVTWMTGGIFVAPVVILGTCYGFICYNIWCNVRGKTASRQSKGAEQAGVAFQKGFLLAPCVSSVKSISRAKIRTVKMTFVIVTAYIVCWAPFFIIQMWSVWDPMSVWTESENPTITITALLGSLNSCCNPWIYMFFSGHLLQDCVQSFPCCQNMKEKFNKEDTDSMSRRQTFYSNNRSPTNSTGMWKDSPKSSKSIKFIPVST
TRPML3 agonist: activates the human TRPML3 channel. Q8TDD5. HEK293 TRPML3-YFP, Fluo-8 calcium fluorescence; 100% = the carbachol control signal. activation, % at 3 µM. hit rate 0.29% among 220,000;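 active means activation above its plate's cutoff, the mean activation of the plate's test wells plus 3 SD, cut at about 12% in these data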;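 further: 0% = DMSO only wells and 100% = carbachol wells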
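Test system – HEK293 line with stable expression of human TRPML3-YFP channel · Control set – carbachol 87 µM final as high control (100%), DMSO as low control (0%) · Signal – Fluo-8 calcium dye fluorescence, ex 470-495, em 515-575 nm · Incubation – 1-h 37 °C dye load, 5-s basal, 120-s post-compound reads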
OXTR potentiate: potentiators of human oxytocin receptor. CHO-OTR cells, Fluo-8 calcium fluorescence, potentiator mode; 0% = oxytocin EC15, 100% = EC100. activation, % at 3 µM. hit rate 0.061% among 320,000. AID 2445;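 active means activation above that plate's cutoff, the mean activation of tested compounds plus 3 SD, cut at about 6.6% in these data, passing the limit was not always enough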;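 further: 100% uses oxytocin at 75 nM as the full agonist control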
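Assay system: CHO cell line stably expressing human OTR | Also added: Oxytocin at about EC15, sub-maximal agonist stimulus | Times: Compound 6 min at room temperature before oxytocin, 100 s read | Measured by: Fluo-8 intracellular calcium fluorescence, ex 470-495, em 515-575 nm | Controls: EC15 oxytocin alone as 0%, 75 nM oxytocin as 100%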
CRFR2-BP ag: CRF-BP/CRF-R2 complex agonism | HEK293 CRF-R2/CRF-BP, calcium dye fluorescence (FLIPR); percent of saturating CRF peptide response | activation, % at 13.2 µM | hit rate 0.46% among 350,000;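 active means activation of at least 50%, plus an integration ratio under a set limit after plate pattern correction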;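 further: plate controls were neutral control wells without compound for no effect and CRF at EC100 for full effect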
OXTR ag: activates the human oxytocin receptor | CHO-OTR cells, Fluo-8 calcium fluorescence; normalized: DMSO 0%, oxytocin 100% | P30559 | activation, % at 3 µM | hit rate 0.32% among 320,000;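 active means activation above the mean of all tested compounds plus 3 SD, cutoff set per screening run, cut at about 20% in these data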;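 further: peak over basal fluorescence ratio from a 100 s FLIPR kinetic read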
TRPN1 ag: zebrafish TRPN1 (NompC) channel agonism; hit rate 0.18% among 220,000; activation, % at 3 µM; HEK293 zebrafish TRPN1-YFP, Fluo-8 calcium fluorescence; 100% = response to 87 µM carbachol; AID 1424;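 active means activation above its plate's cutoff, the mean activation of test wells on that plate plus 3 SD, cut at about 19% in these data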;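 further: 0% = DMSO alone and 100% = 87 µM carbachol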
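Material: zebrafish TRPN1-YFP in HEK293 cells; Doses: single test compound dose, 3 µM nominal, 0.3% DMSO; Timing: dye loading 1 h at 37 °C, then 30 min room temperature; Technique: intracellular calcium fluorescence with Fluo-8; Benchmarks: high carbachol 87 µM, low DMSO alone.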
OXTR pot confirm: confirmation of human oxytocin receptor potentiators. shares compounds with OXTR potentiate. CHO-OTR cells, Fluo-8 calcium fluorescence, potentiation; scaled from low-dose to maximal oxytocin. activation, % at 3 µM. 180 tested, under 10 active;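 active means mean percent activation over triplicates above a cutoff set from solvent-only control plates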;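 further: compounds tested in the presence of an EC15 dose of oxytocin; 0% = EC15 oxytocin with DMSO and 100% = EC100 oxytocin with DMSO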
* marks the source's active call; other numbers are inactive results. A selection: hits, their analogues and other compounds. The true share with any hit is near 0.83%.

Results for O=C(NC(=S)Nc1ccccc1N1CCCC1)c1ccc(-c2cccc([N+](=O)[O-])c2)o1 ?
V1aR counter: -1; TRPML3 agonist: 0; OXTR potentiate: 11*; CRFR2-BP ag: 3; OXTR ag: 0; TRPN1 ag: 2; OXTR pot confirm: -7

How did COc1ccc(-n2c(=O)c3c4c(sc3n(CC(=O)NCC3CCCO3)c2=O)CN(C(C)=O)CC4)cc1OC (configuration not stated) do in these assays?
CRFR2-BP ag: 1

What do the screens show for `O=C(O)c1ccc(-c2nnn(Cc3ccccc3F)n2)cc1`?
V1aR counter: 2; TRPML3 agonist: 1; OXTR potentiate: 7.6*; CRFR2-BP ag: 1; OXTR ag: 2; TRPN1 ag: 1; OXTR pot confirm: -4

Results for COc1cc(/C=N/NC(=O)c2ccccc2NS(=O)(=O)c2cccs2)ccc1O ?
CRFR2-BP ag: 0

What do the screens show for `COCCOc1ccc(C(F)(F)F)cc1NC(=O)c1ccccc1`?
V1aR counter: -1; TRPML3 agonist: 1; OXTR potentiate: 14*; CRFR2-BP ag: 0; OXTR ag: -2; TRPN1 ag: 0; OXTR pot confirm: -2

Results for COc1ccccc1NC(=O)Cn1ccn(-c2cccc3ccccc23)c(=O)c1=O ?
V1aR counter: 1; OXTR potentiate: 0; CRFR2-BP ag: -1; OXTR ag: 1

What do the screens show for `CCOc1ccc(-c2c(C(=O)N/N=C/c3ccc(Cl)cc3)nnn2-c2nonc2N)cc1`?
V1aR counter: 11; OXTR potentiate: 23*; CRFR2-BP ag: 0; OXTR ag: 7; OXTR pot confirm: 11*

What do the screens show for `CCCCCn1c(=N)c(S(=O)(=O)c2ccc(Br)cc2)cc2c(=O)n3cccc(C)c3nc21`?
V1aR counter: 1; OXTR potentiate: -3; CRFR2-BP ag: 19; OXTR ag: 1

What do the screens show for `O=C(Cn1ncc2ccccc21)N1CCc2ccccc21`?
V1aR counter: 0; TRPML3 agonist: 0; OXTR potentiate: 12*; CRFR2-BP ag: 1; OXTR ag: -1; TRPN1 ag: -1; OXTR pot confirm: -6

Results for Cc1ccc(NC(=O)CCS(=O)(=O)c2ccccc2)cc1S(=O)(=O)N1CCOCC1 ?
V1aR counter: 1; TRPML3 agonist: 1; OXTR potentiate: 11*; CRFR2-BP ag: -3; OXTR ag: 2; TRPN1 ag: 0; OXTR pot confirm: -1

How did Cc1c(C(=O)NCCc2ccccc2)oc2ccccc12 do in these assays?
V1aR counter: -1; OXTR potentiate: 11*; CRFR2-BP ag: -1; OXTR ag: -2; OXTR pot confirm: -10

Results for COc1ccc2cc(S(=O)(=O)N3CCCCCC3)ccc2c1 ?
V1aR counter: 0; TRPML3 agonist: 2; OXTR potentiate: -12; CRFR2-BP ag: 1; OXTR ag: -1; TRPN1 ag: -1

What do the screens show for `O=C(c1cc2ccccc2o1)N1CCN(c2ncccn2)CC1`?
V1aR counter: 1; OXTR potentiate: 1; CRFR2-BP ag: 0; OXTR ag: -1

What do the screens show for `O=C(/C=C/c1ccc([N+](=O)[O-])cc1)c1cccnc1`?
V1aR counter: 1; TRPML3 agonist: 1; OXTR potentiate: 13*; CRFR2-BP ag: -1; OXTR ag: 3; TRPN1 ag: 1; OXTR pot confirm: -6

How did O=C(COc1ncnc2ccc(Br)cc12)NC1CCCC1 do in these assays?
V1aR counter: 0; OXTR potentiate: 13*; CRFR2-BP ag: 0; OXTR ag: 1; OXTR pot confirm: -6

What do the screens show for `CCNc1nc(NC(C)C)nc(N(C)C#N)n1`?
V1aR counter: 1; TRPML3 agonist: 1; OXTR potentiate: 13*; CRFR2-BP ag: 0; OXTR ag: -1; TRPN1 ag: 0; OXTR pot confirm: 3

How did COc1cc(OC)cc(-c2c(-c3cccs3)c3cc(-c4ccc(C(N)=O)cc4)ccc3n2C)c1 do in these assays?
V1aR counter: 2; OXTR potentiate: 13*; CRFR2-BP ag: 1; OXTR ag: 3; OXTR pot confirm: -5

How did CCOC(=O)/C(C(=Nc1ccccc1)Nc1ccccc1)=C(\C)O do in these assays?
V1aR counter: -2; OXTR potentiate: 1; CRFR2-BP ag: -1; OXTR ag: -2

How did COc1ccc(N2CCN(C(=O)C3CCN(S(=O)(=O)c4ccc5c(c4)oc(=O)n5C)CC3)CC2)cc1 do in these assays?
V1aR counter: 1; OXTR potentiate: 13*; CRFR2-BP ag: -1; OXTR ag: 2; OXTR pot confirm: -5

What do the screens show for `CCOC(=O)c1sc(C)c2c1NC1(CCCCC1)NC2=O`?
V1aR counter: -2; TRPML3 agonist: -1; OXTR potentiate: 11*; CRFR2-BP ag: -5; OXTR ag: -2; TRPN1 ag: 0; OXTR pot confirm: 1

How did S=c1[nH]nc(-c2ccncc2)n1/N=C/c1cn(-c2ccccc2)nc1-c1ccccc1 do in these assays?
V1aR counter: 1; TRPML3 agonist: 0; OXTR potentiate: 20*; CRFR2-BP ag: -2; OXTR ag: 0; TRPN1 ag: 2; OXTR pot confirm: 7.5*

How did COc1ccc(-n2nc(C)c3c(=O)c4c([nH]c32)CCCC4)cc1 do in these assays?
CRFR2-BP ag: -9

Results for COc1ccccc1N=Cc1c(C)[nH]n(-c2ccc(C)cc2C)c1=O ?
V1aR counter: -1; TRPML3 agonist: 0; OXTR potentiate: -2; CRFR2-BP ag: 1; OXTR ag: -3; TRPN1 ag: 2

What do the screens show for `COc1ccc(OCC(=O)N(Cc2sccc2C)C2CCS(=O)(=O)C2)cc1` (configuration not stated)?
V1aR counter: 2; OXTR potentiate: -5; CRFR2-BP ag: -1; OXTR ag: 2

Results for CC1c2ccccc2N(S(=O)(=O)c2ccccc2)C1C (configuration not stated) ?
CRFR2-BP ag: 7

How did CC(=NNC(=O)c1ccncc1)c1ccccc1O do in these assays?
CRFR2-BP ag: 0

High-throughput results: PubChem BioAssay, several laboratories
